Compound activity from PubChem.
The list is not random: actives were taken first. Their share in the collection is about 1.8%.
Gli-Sufu antag – antagonists of Gli-Sufu signaling. Sufu-KO-LIGHT fibroblasts, Gli luciferase reporter luminescence. inhibition, % at 5 µM. hit rate 0.74% among 340,000. AID 588413;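 active means inhibition above about 55%, limit read from the data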;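 further: 0% = DMSO-treated cells and 100% = wells with medium but no cells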
TAG inh – inhibitors of triacylglycerol accumulation; H9c2 cells, Nile Red lipid (TAG) fluorescence; cells loaded with 200 µM oleic acid; inhibition, % at 12.5 µM; hit rate 0.66% among 230,000; AID 651582;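 active means pattern-corrected inhibition of lipid staining of at least 50% with the nuclear-stain viability signal not falling by more than 50%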;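 further: 0% = DMSO wells and 100% = triacsin C control wells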
iPSC survival up – enhancers of human iPSC single-cell survival; survival enhancement, % at 20 µM; AID 602274; hit rate 0.044% among 360,000; hiPSC single-cell survival, ATPlite luminescence; 100% = ROCK inhibitor wells, 0% = DMSO; in the data active means survival enhancement above about 18%;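 further: cells exposed to compounds for 16 hours before the ATP read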
Jurkat NFkB inh – lowers PMA/ionomycin-induced NF-kB signal in Jurkat cells. PMA/ionomycin-induced NF-kB luciferase reporter, luminescence. inhibition, % at 4 µM. hit rate 0.53% among 330,000. AID 435003; in the data active means inhibition above about 50%
697 NFkB inh – inhibitors of the PMA/ionomycin-induced NF-kB reporter in 697 B cells | 697 B-cell NF-kB luciferase reporter, 16 h | inhibition, % at 4 µM | hit rate 0.33% among 330,000; in the data active means inhibition above about 35%
Lipid droplet – modulators of hepatic lipid droplet formation | AML12 mouse hepatocytes, oleate lipid droplets, BODIPY imaging | inhibition, % at 6.5 µM | hit rate 0.4% among 240,000;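 active means lipid droplet intensity inhibited by at least 50%, with more than 500 cells counted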
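Technique: fluorescence imaging, 20x objective, two fields per well / Assay system: AML12 hepatocytes (mouse) / Measure: % inhibition of lipid droplet signal / Doses: 6.5 µM single-point dosing / Incubation: overnight exposure / Reagent: 100 µM oleic acid challenge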
Hep lipid conf – hepatic lipid droplet formation inhibition, confirmed | inhibition, % at 5.2 µM | hit rate 65% among 870 | AML12 mouse hepatocytes, BODIPY lipid droplet imaging; droplets induced with 100 µM oleic acid | shares compounds with Lipid droplet;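 active means inhibition of lipid droplet metric at least 50%, with more than 300 cells in each of four replicates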;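 further: plate controls were DMSO with oleic acid for no effect and 5 µM Triacsin-C for full effect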
AML12 cytotox – counter-screen for cytotoxicity in AML12 mouse hepatocytes; z-score at 5 µM; shares compounds with Lipid droplet; DAPI nuclear morphology cytotoxicity imaging; active compounds read high; cells fed 100 µM oleate overnight; hit rate 3% among 870; in the data active means z-score above about 6.3;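 further: compound exposure lasted overnight at 37 °C before fixation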
AML12 tox ATP – AML12 hepatocyte cytotoxicity, confirmed; AID 463219; cytotoxicity, % at 50 µM; shares compounds with Lipid droplet; AML12 mouse hepatocyte viability, ATP luminescence; cells loaded with 100 µM oleic acid; 530 tested, under 10 active;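 active means cytotoxicity above 50% in each of four replicates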;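 further: compound exposure lasted overnight at 37 °C before the ATP read; 0% = DMSO-treated cells and 100% = wells with no cells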
Active calls of the source: *; / = not tested or not shown.

SMILES	Gli-Sufu antag	TAG inh	iPSC survival up	Jurkat NFkB inh	697 NFkB inh	Lipid droplet	Hep lipid conf	AML12 cytotox	others
O=C(c1ccc(Cl)cc1)C1CCN(C(=O)NC2CCCCC2)CC1	3	/	4	-2	-12	70*	85*	-0.19	AML12 tox ATP=10
O=C(/C=C/c1c(F)cccc1Cl)c1ccc(O)cc1	11	9	0	20	1	2	/	/
Cc1cc(C(=O)OC(C)C(=O)Nc2nc(-c3ccccc3)cs2)c(C)o1 (stereo unspecified)	-10	/	0	-22	-26	87*	111*	-0.8	AML12 tox ATP=4
CCOC(=O)c1c(C)[nH]c(C(=O)OC(C)C(=O)Nc2ccc(C)cc2)c1C (stereo unspecified)	/	-11	-1	/	/	/	/	/
COc1ccc(-c2nc3c(c4nnc(SC(C)C(=O)Nc5ccc(C)cc5)n24)COC(C)(C)C3)cc1 (stereo unspecified)	0	/	1	-10	-50	62*	79*	-0.77	AML12 tox ATP=-6
CCN(CC(=O)Nc1ccc(OC)cc1)C(=O)c1cc(S(=O)(=O)N(C)C)ccc1N1CCCC1	7	5	-1	-12	26	/	/	/
COc1cccc(NC(=O)CN(Cc2ccccc2)S(C)(=O)=O)c1	-1	/	0	-3	16	50*	43	-0.27
CCCCCC(O)(c1ccc(OCC)cc1)C(CN1CCOCC1)c1ccccc1 (stereo unspecified)	28	/	0	29	17	54*	73*	0.22	AML12 tox ATP=-8
COc1ccccc1CNC(=O)c1ccc(NC2=NC3CS(=O)(=O)CC3S2)cc1 (stereo unspecified)	-5	/	0	-3	1	6	/	/
CC(=O)Nc1ccc(-c2csc(NC(=O)Cc3cccc(F)c3)n2)cc1	-11	/	0	28	16	64*	100*	0.11	AML12 tox ATP=-14
CC1CC(C)C(=NNC(N)=O)C(C(O)CC2CCC(=O)NC2=O)C1 (stereo unspecified)	7	4	4	/	/	/	/	/
CC(Oc1cc2oc(=O)cc(-c3ccccc3)c2cc1Cl)C(=O)NCC1CCC(C(=O)O)CC1 (stereo unspecified)	0	/	0	-10	15	/	/	/
CN(CCc1ccccc1)C(=O)c1ccc(NC(=O)Cc2ccc(NC(=O)C3CCN(S(=O)(=O)c4cccc([N+](=O)[O-])c4)CC3)cc2)cc1	8	2	-2	/	/	/	/	/
CCC(C)C(NC(=O)c1ccccc1NC(=O)c1ccc(OC)cc1)C(=O)NCc1ccco1 (stereo unspecified)	-1	/	0	2	3	70*	100*	-0.82	AML12 tox ATP=12
CCOC(=O)C1=C(COC(=O)c2cccc(NC(C)=O)c2)NC(=O)NC1C (stereo unspecified)	-4	3	-1	1	-7	/	/	/
O=C(Nc1nccs1)c1ccc(Br)cc1	-7	-2	-1	-51	-71	-2	/	/
NS(=O)(=O)c1cccc(NC(=O)CSc2nc3ccccc3c(=O)n2CCCN2CCOCC2)c1	3	/	-2	-4	8	10	/	/
O=C/C=C/c1c(-c2ccccc2)cc2oc3ccccc3cc1-2	28	/	0	-4	-26	70*	23	0.6
CCCCn1c(N)c(-c2nc3ccccc3s2)c2c([N+](=O)[O-])nn(CC)c(=O)c21	6	/	1	-14	-24	69*	78*	-0.55	AML12 tox ATP=-5
O=S1(=O)CCOCCCN1Cc1ccc(Cl)cc1	-1	/	1	15	17	/	/	/
COc1ccccc1N1CCN(C(=O)CSc2nc3ccccc3nc2N2CCC(C)CC2)CC1	26	/	0	-8	-37	52*	26	0.4
O=C(CCN1CCOCC1)NNC(=O)c1ccc([N+](=O)[O-])cc1[N+](=O)[O-]	10	3	1	-10	4	/	/	/
CCOc1cc(C(=O)Nc2ccc(N3CCN(S(C)(=O)=O)CC3)cc2)cc(OCC)c1OCC	6	0	3	3	-17	61*	93*	0.8	AML12 tox ATP=7
CCCCCCCCCCOC(=O)Cn1c(COc2cccc(C)c2)[n+](C)c2ccccc21	/	/	0	35	6	-80	/	/
CCNC(=S)N/N=C/c1c(C)nn(-c2cccc(Cl)c2)c1Cl	-10	/	-2	-1	11	27	/	/
SMILES	Gli-Sufu antag	TAG inh	iPSC survival up	Jurkat NFkB inh	697 NFkB inh	Lipid droplet	Hep lipid conf	AML12 cytotox	others
COC(=O)c1c(NC(=O)c2ccco2)sc(C(=O)N2CCCC2)c1C	3	/	1	-12	7	/	/	/
COc1ccc(NC(=O)CCCC(=O)OCC(=O)c2cccc(OC)c2)cc1	-10	/	1	-6	-2	2	/	/
CCCCn1c(CCl)nc2cc(S(=O)(=O)N3CCOCC3)ccc21	-1	18	0	10	13	/	/	/
CCCCc1ccc(N=N/C(C(=O)Nc2ccc(NC(C)=O)cc2OC)=C(/C)O)cc1	3	40	1	1	-20	/	/	/
Cc1ccccc1NC(=O)Nc1nc2ccc(S(C)(=O)=O)cc2s1	-47	/	0	-37	-68	1	/	/
CCOc1ccc(CN(C)C(=O)NNC(=O)c2ccc(C)cc2)cc1OC	28	/	0	3	8	88*	80*	-1.5	AML12 tox ATP=8
COC(=O)c1[nH]c(C)c(/C(O)=C2\C(=O)C(=O)N(CCN3CCOCC3)C2c2cccs2)c1C (stereo unspecified)	6	3	0	-6	22	/	/	/
CCOC(=O)C1(C)CCN1C(=O)c1ccc(C#N)cc1 (stereo unspecified)	/	5	-3	/	/	/	/	/
Cc1cccc(CN2C(=O)N/C(=C/c3cc(C)n(-c4cc(C)ccn4)c3C)C2=O)c1	9	33	4	-5	15	81*	105*	-0.23	AML12 tox ATP=7
CC(C)OC(=O)/C(=C/c1ccc2c(c1)c1ccccc1n2C)NC(=O)c1ccccc1	-55	/	-2	-67	-84	53*	96*	-0.2	AML12 tox ATP=-6
COCCN1C(=O)/C(=C/c2ccc(N3CCCC3)cc2C)SC1=S	-6	-202	3	-33	8	105*	105*	-0.08
CCn1c(=O)c2cc(C(=O)N3CCOCC3)sc2c2ccccc21	4	12	5	0	4	/	/	/
Cc1ccnc2c(N3C(=O)C4C5c6ccccc6C(c6ccccc65)C4C3=O)cccc12 (stereo unspecified)	2	15	-2	-10	-27	/	/	/
CC(=O)N1c2ccc(S(=O)(=O)N3CCC(C(=O)Nc4cccc(C)c4)CC3)cc2CC1C (stereo unspecified)	5	/	-1	14	-7	-2	/	/
O=C(c1ccc(S(=O)(=O)Nc2cccc(C(F)(F)F)c2)cc1)N1CCOCC1	13	6	1	-14	-2	58*	90*	0.61	AML12 tox ATP=18
CC1=C(C(=O)OC(C)C)C(c2coc3ccccc3c2=O)C2=C(CCCC2=O)N1 (stereo unspecified)	8	-11	-4	-7	-6	4	/	/
